Measurements published in PubChem BioAssay.
Records with an inconclusive call do not appear. Activity calls are given as the source filed them.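 How the source made its calls, unless noted: active means inhibition over a set limit, the all-compound mean plus 3 SD, in both replicate runs; inconclusive means over that limit in just one replicate run; inactive means at or under that limit in both runs.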

Assays:
[1] = S. cerevisiae growth inhibition in permissive medium (OD615), pilot counter-assay for S. cerevisiae lifespan shortening project, permissive growth control (AID 705;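 active means growth inhibition above 25% in both replicates, a cutoff set 3 SD above the mean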); conditions: OD615, 24 h, at 10 µM, stronger effect = higher value
In short: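 assay system = Saccharomyces cerevisiae strain carrying genetically modified DeaD replicative-lifespan system | technique = absorbance (optical density) at 615 nm | buffer or medium = permissive raffinose/galactose medium | timing = cells pre-grown 4 h, then 24 h compound exposure, 30 °C humidified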

[2] = S. cerevisiae growth inhibition in restrictive medium, OD615, pilot screen, restrictive growth control, yeast lifespan reduction project (AID 706;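 active means growth inhibition above a set limit, 3 SD over mean compound inhibition, in both replicates, cut at about 43% in these data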;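 further: modified DeaD lifespan yeast strain shifted to restrictive glucose medium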); conditions: OD615, 48 h, at 10 µM, stronger effect = higher value
In short: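 System: modified S. cerevisiae. Buffer or medium: CSMM-D glucose medium. Incubation: 4 h pre-growth plus 48 h compound exposure, 30 °C. Detection: absorbance (optical density) measured at 615 nm.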

[3] = doxorubicin toxicity protection in MRP-1 cells – H69AR cells, CellTiter-Glo, duplicate, MRP-1 activator project, pilot screen (AID 807;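 active means viability increase at or above a cutoff of the median across tested compounds plus 3 SD, cut at about 8.5% in these data, passing the limit was not always enough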;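 further: compound pretreatment 18-22 h then 72 h combined with doxorubicin; 0% = doxorubicin alone and 100% = vehicle without doxorubicin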); conditions: H69AR viability with doxorubicin, CellTiter-Glo luminescence; at 10 µM; stronger effect = higher value
[4] = viability of HCT116 without oncogenic beta-catenin – human colon tumor cells, pilot screen (AID 823;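 active means cell viability at or below a set limit in both duplicate runs, the limit being the all-compound median minus 4 SD, cut at about 23% in these data, passing the limit was not always enough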;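 further: 0% = wells killed by 20 µM Hyamine and 100% = untreated DMSO cell wells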); conditions: HCT116 beta-catenin knockout viability, CellTiter-Glo, 60 h; at 10 µM; stronger effect = lower value
[5] = viability of PTEN-null HCT116 cells – cell-based, HCT116 clonal line, CellTiter-Glo, pilot screen (AID 824;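 active means viability at or below 27.92% in each of two runs, the all-compound median minus 4 SD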;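 further: 0% = 20 µM Hyamine control and 100% = vehicle cell control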); conditions: HCT116 PTEN-deleted viability, 60 h, at 10 µM, stronger effect = lower value
[6] = RAM pathway blockade in budding yeast – dse1pr::URA3 reporter, 5-FOA selection, pilot screen (AID 869);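 further: 0% = DMSO wells with no growth and 100% = 10 µM 1-NA-PP1 with full growth; RAM network block rescues cells from 5-FOA so hits raise OD615 growth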; conditions: S. cerevisiae dse1pr::URA3 5-FOA growth, OD615, 2 d; at 10 µM; stronger effect = higher value; strain carries analog-sensitive mutant Cbk1 kinase
[7] = RAM signaling pathway blockade in yeast – S. cerevisiae, Pdr1DBD-CYC8 efflux-inhibited sensitized strain, primary screen (AID 1298;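 active means RAM network inhibition above 8.4% in each of two replicates, 3 SD over the compound average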;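 further: 0% = DMSO untreated cells without growth and 100% = 10 µM 1-NA-PP1 full growth; higher means more yeast growth rescued from 5-FOA killing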); conditions: S. cerevisiae cbk1-as DSE1-URA3 strain, 5-FOA growth OD615, 2 d; at 50 µM; stronger effect = higher value

O=C(CN1CCOCC1)Nc1cc(Cl)ccc1Cl
inactive: growth inhibition [1] -13.4% | growth inhibition [2] -2.5% | viability increase [3] -2.37% | viability [4] 92.6% | viability [5] 101% | inhibition [6] 2.6% | RAM network inhibition [7] 1.66%

Cn1c(=O)[nH]c(=O)c2c1nc(N1CCC(Cc3ccccc3)CC1)n2Cc1ccccc1
inactive: growth inhibition [1] -19.2% | growth inhibition [2] -10.1% | viability increase [3] -6.11% | viability [4] 82.8% | viability [5] 69.5% | inhibition [6] 2.9% | RAM network inhibition [7] 3.08%

O=C(CSCCNS(=O)(=O)c1ccccc1)Nc1ccccc1
inactive: growth inhibition [1] -6.82% | growth inhibition [2] -4.2% | viability increase [3] -2.84% | viability [4] 91% | viability [5] 91.6% | inhibition [6] 1.77% | RAM network inhibition [7] 0.37%

COc1ccc(-c2nc(CS(=O)CC(=O)NCc3cccnc3)c(C)o2)cc1 (configuration not stated)
inactive: growth inhibition [1] 2.57% | growth inhibition [2] -2.7% | viability increase [3] -4.05% | viability [4] 89.3% | viability [5] 92.5% | inhibition [6] 1.14% | RAM network inhibition [7] 1.62%

COC(=O)c1cc(NC2c3ccccc3C(=O)N2c2ccc(Cl)cn2)cc(C(=O)OC)c1 (configuration not stated)
inactive: growth inhibition [1] -20.1% | growth inhibition [2] -16.2% | viability increase [3] 0.19% | viability [4] 71.2% | viability [5] 64.4% | inhibition [6] 1.5% | RAM network inhibition [7] 4.41%

COc1ccc(N(C)S(=O)(=O)c2cccc(C(=O)NC3=NCCS3)c2)cc1
inactive: growth inhibition [1] -4.93% | growth inhibition [2] -1.7% | viability increase [3] -1.55% | viability [4] 91.6% | viability [5] 89.8% | inhibition [6] 1.13% | RAM network inhibition [7] 2.28%

NC(=O)C1CCN(c2ncnc3c2c(-c2ccccc2)cn3-c2ccccc2)CC1
inactive: growth inhibition [1] -2.17% | growth inhibition [2] 8.02% | viability increase [3] -4.62% | viability [4] 81.3% | viability [5] 81.9% | inhibition [6] -0.35% | RAM network inhibition [7] 3.9%

COC(=O)c1ccsc1NC(=O)c1ccc(Cl)s1
inactive: growth inhibition [1] -17.6% | growth inhibition [2] -27.1% | viability increase [3] -6.51% | viability [4] 94.7% | viability [5] 87.9% | inhibition [6] 3.58% | RAM network inhibition [7] 5.89%

CCC1CCCCN1C(=O)c1cc2cc(Br)ccc2oc1=O (configuration not stated)
inactive: growth inhibition [1] -9.03% | growth inhibition [2] -15.9% | viability increase [3] -2.87% | viability [4] 106% | viability [5] 94.8% | inhibition [6] 0.68% | RAM network inhibition [7] 2.89%

CCOC(=O)c1cc2c(=O)n3ccccc3nc2n(CCCOC)c1=NC(=O)c1cccnc1
inactive: growth inhibition [1] -0.71% | growth inhibition [2] -4.29% | viability increase [3] -4.22% | viability [4] 112% | viability [5] 93.7% | inhibition [6] 0.775% | RAM network inhibition [7] 3.03%

O=C(CC(=O)N1CCN(c2ccccn2)CC1)Nc1ccc2nc3n(c(=O)c2c1)CCCCC3
inactive: growth inhibition [1] -3.13% | growth inhibition [2] -3.46% | viability increase [3] 0.08% | viability [4] 101% | viability [5] 100% | inhibition [6] 0.87% | RAM network inhibition [7] 2.7%

Cn1c(CNC(=O)c2ccc(F)cc2)nc2ccccc21
inactive: growth inhibition [1] -0.44% | growth inhibition [2] -5.71% | viability increase [3] -2.48% | viability [4] 99.5% | viability [5] 102% | inhibition [6] 0.325% | RAM network inhibition [7] 3.67%

O=C1c2oc3ccc(F)cc3c(=O)c2C(c2ccncc2)N1CCN1CCOCC1 (configuration not stated)
inactive: growth inhibition [1] 3.02% | growth inhibition [2] 3.27% | viability increase [3] 0.53% | viability [4] 110% | viability [5] 99.2% | inhibition [6] 1.26% | RAM network inhibition [7] 0.47%

COc1ccc(NC(=O)C2CCN(C(=O)c3ccccc3)CC2)c(OC)c1
inactive: growth inhibition [1] 9.86% | growth inhibition [2] -0.9% | viability increase [3] -2.96% | viability [4] 95.8% | viability [5] 94.8% | inhibition [6] 2.57% | RAM network inhibition [7] 3.44%

COc1ccc(NC(=O)CN(c2cc(C)cc(C)c2)S(=O)(=O)c2c(C)noc2C)cc1
inactive: growth inhibition [1] -19.1% | growth inhibition [2] -14.2% | viability increase [3] -2.45% | viability [4] 95.2% | viability [5] 101% | inhibition [6] 0.19% | RAM network inhibition [7] 2.39%

CCCN1C(=O)c2cc(C(=O)Nc3ccccc3CC)ccc2C1O (configuration not stated)
inactive: growth inhibition [1] -6.36% | growth inhibition [2] -1.31% | viability increase [3] -0.05% | viability [4] 101% | viability [5] 108% | inhibition [6] 0.77% | RAM network inhibition [7] 3.59%

COC(=O)Cn1c(=NC(=O)C2CC2)sc2c(C)cc(C)cc21
inactive: growth inhibition [1] -12.3% | growth inhibition [2] -19% | viability increase [3] -2.07% | viability [4] 92.9% | viability [5] 91.4% | inhibition [6] 0.27% | RAM network inhibition [7] 4.34%

O=C(Nc1ccccc1)N1CCN2C(=O)c3ccccc3C12c1ccccc1 (configuration not stated)
inactive: growth inhibition [1] -7.51% | growth inhibition [2] -1.31% | viability increase [3] -2.35% | viability [4] 89.9% | viability [5] 89.5% | inhibition [6] 1.29% | RAM network inhibition [7] 2.89%

CCCCS(=O)(=O)/C=C\C=C/S(=O)(=O)CCCC
active: growth inhibition [2] 60% | viability [4] 1.4% | viability [5] 1.36%
inactive: growth inhibition [1] 14.9% | viability increase [3] -7.95% | inhibition [6] -0.535% | RAM network inhibition [7] -3.06%

CCOC(=O)CCSCC(=O)Nc1nnc(C)s1
inactive: growth inhibition [1] -1.14% | growth inhibition [2] -0.57% | viability increase [3] 0.86% | viability [4] 113% | viability [5] 100% | inhibition [6] 0.55% | RAM network inhibition [7] 3.07%

Cc1cc2oc(C(=O)Nc3cccnc3)c(C)c2cc1C
inactive: growth inhibition [1] 7.22% | growth inhibition [2] 6.46% | viability increase [3] -1.32% | viability [4] 90.1% | viability [5] 87% | inhibition [6] 0.52% | RAM network inhibition [7] 1.77%

CCOc1ccc(/C(=N\O)C(C)NO)cc1 (configuration not stated)
inactive: growth inhibition [1] -16.4% | growth inhibition [2] -10.4% | viability increase [3] 1.06% | viability [4] 87.9% | viability [5] 97.1% | inhibition [6] 0.925% | RAM network inhibition [7] 3.88%

Cn1c(SCC(=O)Nc2cc(=O)n(C)c(=O)n2C)nnc1C12CC3CC(CC(C3)C1)C2
inactive: growth inhibition [1] 2.36% | growth inhibition [2] 12.8% | viability increase [3] -4.43% | viability [4] 88.8% | viability [5] 92.7% | inhibition [6] 2.03% | RAM network inhibition [7] 3.38%

CC(Oc1ccc(Cl)cc1Cl)C(=O)NCCN1CCOCC1 (configuration not stated)
inactive: growth inhibition [1] -8.7% | growth inhibition [2] 4.87% | viability increase [3] -2.33% | viability [4] 100% | viability [5] 97.5% | inhibition [6] -0.29% | RAM network inhibition [7] 1.53%

CC(=O)c1ccc(-n2nncc2C(C)(C)C)cc1
inactive: growth inhibition [1] -3.02% | growth inhibition [2] -2.67% | viability increase [3] -0.85% | viability [4] 98.6% | viability [5] 99.5% | inhibition [6] 1.47% | RAM network inhibition [7] 0.78%

COc1ccccc1-n1c2c(cc(C(=O)N3CCC(C)CC3)c1=O)C(=O)CC(C)(C)C2
inactive: growth inhibition [1] -21.2% | growth inhibition [2] -5.49% | viability increase [3] -0.6% | viability [4] 101% | viability [5] 90.7% | inhibition [6] 0.005% | RAM network inhibition [7] 4.67%

Cc1cc(C)nc(SCCCn2c(=O)[nH]c3ccccc32)n1
inactive: growth inhibition [1] -6.43% | growth inhibition [2] -7.19% | viability increase [3] 1.32% | viability [4] 99.9% | viability [5] 90.5% | inhibition [6] 1.02% | RAM network inhibition [7] 10.9%

CC(=O)Nc1cccc(N(C)C)c1
inactive: growth inhibition [1] 3.45% | growth inhibition [2] 5.4% | viability increase [3] -0.76% | viability [4] 96.1% | viability [5] 105% | inhibition [6] 1.44% | RAM network inhibition [7] 1.55%

CCOc1ccc(Nc2ncnc(N)n2)cc1
inactive: growth inhibition [1] -16% | growth inhibition [2] -1.21% | viability increase [3] 0.15% | viability [4] 97.4% | viability [5] 102% | inhibition [6] 0.055% | RAM network inhibition [7] 1.11%

CCCCS(=O)CC(CS(=O)CCCC)OC(=O)c1ccccc1 (configuration not stated)
inactive: growth inhibition [1] 4.33% | growth inhibition [2] 5.83% | viability increase [3] -1.89% | viability [4] 102% | viability [5] 96.1% | inhibition [6] 0.405% | RAM network inhibition [7] 2.4%

Cc1noc(C)c1S(=O)(=O)N(CC(=O)Nc1ccc2c(c1)OCO2)c1ccc(C(C)C)cc1
inactive: growth inhibition [1] -5.59% | growth inhibition [2] -3.17% | viability increase [3] -3.69% | viability [4] 96.4% | viability [5] 93.5% | inhibition [6] 2.64% | RAM network inhibition [7] -0.06%

COc1ccc(C(=O)Nc2cc(-c3nn4c(C)nnc4s3)ccc2C)cc1
inactive: growth inhibition [1] 8.96% | growth inhibition [2] 33.2% | viability increase [3] -5.02% | viability [4] 98.3% | viability [5] 88.2% | inhibition [6] 1.27% | RAM network inhibition [7] 2.75%

COc1ccc(NC(=O)C2c3cc(OC)c(OC)cc3C(=O)N(C)C2c2cccnc2)cc1OC (configuration not stated)
inactive: growth inhibition [1] -1.76% | growth inhibition [2] -0.86% | viability increase [3] -3.2% | viability [4] 94.8% | viability [5] 95.5% | inhibition [6] 0.645% | RAM network inhibition [7] 4.68%

Cc1ccsc1-c1nc(CSCC(=O)NCc2ccc3c(c2)OCO3)c(C)o1
inactive: growth inhibition [1] -9.04% | growth inhibition [2] 2.91% | viability increase [3] -0.27% | viability [4] 87.2% | viability [5] 84% | inhibition [6] 0.83% | RAM network inhibition [7] 9.63%

O=C(CSc1n[nH]c(-c2ccccc2)n1)c1ccccc1
inactive: growth inhibition [1] -0.485% | growth inhibition [2] 16.9% | viability increase [3] -0.56% | viability [4] 95.8% | viability [5] 95.5% | inhibition [6] 1.01% | RAM network inhibition [7] 2.45%

CCOc1ccc(C2CC(c3ccc(F)cc3)n3ncnc3N2)cc1 (configuration not stated)
inactive: growth inhibition [1] 4.61% | growth inhibition [2] -1.42% | viability increase [3] -0.13% | viability [4] 100% | viability [5] 91.1% | inhibition [6] 2.65% | RAM network inhibition [7] -0.36%
